Calls of active or inactive are those of the source. No cut-off for these calls is given here.
What was measured:
3T3-L1 [1] = experiment: Cytotoxicity against mouse 3T3L1 cells assessed as reduction in cell viability at 40 uM after 48 hrs by MTT assay; type: cell-based; settings: 3t3-l1, 48 h
How it was run: (§1)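 3T3-L1 preadipocytes incubated 48 h with 5, 10, 20 or 40 μM compound; viability read by MTT assay against 0.1% DMSO-treated control cells. Mean ± SD of three independent experiments.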

3T3-L1 [2] = experiment: Reduction in lipid accumulation in mouse 3T3L1 cells at 10 uM by Oil Red O staining-based absorbance method relative to control; type: functional
How it was run: (§2)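 3T3-L1 preadipocytes differentiated to mature adipocytes, then treated with compound (screen at 10 μM; concentration series 10, 20, 40, 80 μM). Lipid stained with Oil Red O, dye extracted and absorbance read at 492 nm; microscopic images also taken. Compared with vehicle; mean ± SD of two independent experiments.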

3T3-L1 [3] = experiment: Cytotoxicity against mouse 3T3L1 cells assessed as effect on cell viability at 10 uM after 48 hrs by MTT assay; type: cell-based; settings: 3t3-l1, 48 h; how it was run: as §1
3T3-L1 [4] = experiment: Increase in cell viability of mouse 3T3L1 cells at 5 uM after 48 hrs by MTT assay; type: functional, cell-based; how it was run: as §1
[5] = biological target: T1, Bile acid receptor (Homo sapiens) (UniProt Q96RI1); experiment: Transactivation of FXR (unknown origin) at 10 uM by cell-based dual luciferase reporter gene assay
T1 sequence (whole entry): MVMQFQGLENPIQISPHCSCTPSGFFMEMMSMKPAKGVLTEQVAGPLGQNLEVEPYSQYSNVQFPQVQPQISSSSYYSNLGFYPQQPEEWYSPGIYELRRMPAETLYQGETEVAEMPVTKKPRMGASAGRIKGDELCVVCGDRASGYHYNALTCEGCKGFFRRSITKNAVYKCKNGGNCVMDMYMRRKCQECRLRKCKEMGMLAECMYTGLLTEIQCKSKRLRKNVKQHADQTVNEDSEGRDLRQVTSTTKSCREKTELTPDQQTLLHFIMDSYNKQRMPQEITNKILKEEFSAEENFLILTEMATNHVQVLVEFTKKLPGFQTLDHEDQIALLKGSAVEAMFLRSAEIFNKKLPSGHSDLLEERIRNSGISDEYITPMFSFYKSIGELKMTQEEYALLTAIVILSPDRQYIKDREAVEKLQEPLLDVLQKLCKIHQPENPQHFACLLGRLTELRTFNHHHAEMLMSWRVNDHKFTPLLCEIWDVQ
How it was run: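 Cell-based FXR transactivation measured with a dual-luciferase reporter system; cells exposed to 10 μM compound. Mean ± SEM, n = 3.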

HepG2 [6] = experiment: Induction of cell proliferation in human HepG2 cells at <20 uM; type: functional, cell-based
[7] = biological target: T1, Bile acid receptor (Homo sapiens); experiment: Agonist activity against FXR in human HepG2 cells assessed as down regulation of SREBP-1c mRNA expression at 10 uM by RT-PCR analysis; type: cell-based
How it was run: (§3)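 HepG2 cells exposed to test agent at 10 μM; mRNA of FXR and FXR-regulated genes SHP, BSEP and SREBP-1c quantified by real-time PCR relative to vehicle. Mean ± SEM, n = 3.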

[8] = Hepatotoxicity in human HepG2 cells assessed as reduction in cell viability at 80 uM; type: toxicity, cell-based; settings: hepg2, 80 µM
[9] = biological target: T1, Bile acid receptor (Homo sapiens); experiment: Agonist activity against FXR in human HepG2 cells assessed as up-regulation of SHP mRNA expression at 10 uM by RT-PCR analysis; type: cell-based; how it was run: as §3
HepG2 [10] = experiment: Up-regulation of FXR mRNA expression in human HepG2 cells at 10 uM by RT-PCR analysis; type: functional, cell-based; how it was run: as §3
3T3-L1 [11] = experiment: Reduction in lipid accumulation in mouse 3T3L1 cells at 80 uM by Oil Red O staining-based absorbance method relative to control; type: functional; parameters: scale not given: the % may be the effect or the level left; how it was run: as §2
3T3-L1 [12] = experiment: Reduction in lipid accumulation in mouse 3T3L1 cells at 10 to 80 uM by Oil Red O staining-based microscopic analysis; type: functional, cell-based; how it was run: as §2
3T3-L1 [13] = experiment: Reduction in lipid accumulation in mouse 3T3L1 cells by Oil Red O staining-based absorbance method; type: functional, cell-based; how it was run: as §2
[14] = biological target: T1, Bile acid receptor (Homo sapiens); experiment: Agonist activity against FXR in human HepG2 cells assessed as up-regulation of BSEP mRNA expression at 10 uM by RT-PCR analysis; type: cell-based; how it was run: as §3

Structure (SMILES): CC(C)c1onc(-c2c(Cl)cccc2Cl)c1COc1ccc2c(=O)c(-c3ccc(C(=O)O)cc3)coc2c1
- Activity (3T3-L1 [1]): Non-Toxic
- Activity (3T3-L1 [2]): Active
- Activity (3T3-L1 [3]): Non-Toxic

Structure (SMILES): CC(C)c1onc(-c2c(Cl)cccc2Cl)c1COc1ccc2c(=O)c(-c3ccc(C(=O)NC4CC4)cc3)coc2c1
- Activity (3T3-L1 [4]): Active
- Activity (3T3-L1 [1]): Non-Toxic
- Activity (3T3-L1 [2]): Active
- Activity (3T3-L1 [3]): Non-Toxic

Structure (SMILES): COC(=O)c1ccc(-c2coc3cc(OCc4c(-c5c(Cl)cccc5Cl)noc4C(C)C)ccc3c2=O)cc1
- Activity (3T3-L1 [1]): Non-Toxic
- Activity (3T3-L1 [2]): Active
- Activity (3T3-L1 [3]): Non-Toxic

Structure (SMILES): CC(C)c1onc(-c2c(Cl)cccc2Cl)c1COc1ccc(/C=C/c2cccc(C(=O)O)c2)c(Cl)c1
- Activity [5]: Active
- Activity (3T3-L1 [2]): Active
- Activity (3T3-L1 [3]): Non-Toxic

Structure (SMILES): CNC(=O)c1ccc(-c2coc3cc(OCc4c(-c5c(Cl)cccc5Cl)noc4C(C)C)ccc3c2=O)cc1
- Activity (3T3-L1 [1]): Non-Toxic
- Activity (3T3-L1 [2]): Active
- Activity (3T3-L1 [3]): Non-Toxic

Structure (SMILES): COc1ccc(-c2coc3cc(OCc4c(-c5c(Cl)cccc5Cl)noc4C(C)C)ccc3c2=O)cc1
- Activity (3T3-L1 [1]): Non-Toxic
- Activity (3T3-L1 [2]): Active
- Activity (3T3-L1 [3]): Non-Toxic

Structure (SMILES): CCNC(=O)c1ccc(-c2coc3cc(OCc4c(-c5c(Cl)cccc5Cl)noc4C(C)C)ccc3c2=O)cc1
- Activity (3T3-L1 [1]): Non-Toxic
- Activity (3T3-L1 [2]): Active
- Activity (3T3-L1 [3]): Non-Toxic

Structure (SMILES): CC(C)c1onc(-c2c(Cl)cccc2Cl)c1COc1ccc2c(=O)c(-c3ccc(F)cc3)coc2c1
- Activity (3T3-L1 [1]): Non-Toxic
- Activity (3T3-L1 [3]): Non-Toxic

Structure (SMILES): CC(C)c1onc(-c2c(Cl)cccc2Cl)c1COc1ccc2c(=O)c(-c3ccc(C(=O)N(C)C)cc3)coc2c1
- Activity (HepG2 [6]): Active
- Activity [7]: Active
- Activity [8]: Non-Toxic
- Activity [9]: Active
- Activity (HepG2 [10]): Active
- Activity (3T3-L1 [11]): >50%
- Activity (3T3-L1 [12]): Active
- Activity [5]: Active
- Activity (3T3-L1 [1]): Non-Toxic
- Activity (3T3-L1 [13]): Dose-dependent effect
- Activity (3T3-L1 [2]): Active
- Activity [14]: Active
- Activity (3T3-L1 [3]): Non-Toxic

Structure (SMILES): CC(C)c1onc(-c2c(Cl)cccc2Cl)c1COc1ccc2c(=O)c(-c3ccc(OCC(=O)O)cc3)coc2c1
- Activity (3T3-L1 [1]): Non-Toxic
- Activity (3T3-L1 [2]): Active
- Activity (3T3-L1 [3]): Non-Toxic

Structure (SMILES): CC(C)c1onc(-c2c(Cl)cccc2Cl)c1COc1ccc2c(=O)c(-c3ccc(O)cc3)coc2c1
- Activity (3T3-L1 [1]): Toxic
- Activity (3T3-L1 [2]): Active
- Activity (3T3-L1 [3]): Non-Toxic

Structure (SMILES): CCOC(=O)COc1ccc(-c2coc3cc(OCc4c(-c5c(Cl)cccc5Cl)noc4C(C)C)ccc3c2=O)cc1
- Activity (3T3-L1 [1]): Non-Toxic
- Activity (3T3-L1 [2]): Active
- Activity (3T3-L1 [3]): Non-Toxic

Structure (SMILES): CC(C)c1onc(-c2c(Cl)cccc2Cl)c1COc1ccc2c(=O)c(-c3ccc([N+](=O)[O-])cc3)coc2c1
- Activity (3T3-L1 [1]): Non-Toxic
- Activity (3T3-L1 [2]): Active
- Activity (3T3-L1 [3]): Non-Toxic

— ChEMBL document CHEMBL4257574, “Structure-guided design and synthesis of isoflavone analogs of GW4064 with potent lipid accumulation inhibitory activities” (Bioorg Med Chem Lett, 2018)
